A selection: hits, their analogues and other compounds. The true share with any hit is near 2.3%.
TRPC4 act: activators of mouse TRPC4 channel | Q9QUQ5 | HEK293 TRPC4beta/mu-opioid, Fluo4 calcium fluorescence; stronger effect = higher value | B-score at 10 µM | 310,000 compounds, 0.49% hits | AID 2237;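 active means B-score above 5 SD of library B-scores, and initial fluorescence ratio not above library mean plus 5 SD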;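 further: positive B-score marks a calcium rise read as TRPC4 activation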
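Material: HEK293 stable line with TRPC4beta plus mu-opioid receptor; technique: Fluo4 calcium-sensitive dye fluorescence, kinetic, 1 Hz baseline; timing: Fluo4 dye loading 45 min at room temperature, 110 s recording; controls: assay buffer as low control, maximal DAMGO as high control; read-out: integrated baseline-normalised fluorescence ratio, converted to per-well B score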
TRPC4 PAM: allosterically enhances the mouse TRPC4 cation channel | HEK293 TRPC4beta/mu-opioid, DAMGO EC20, Fluo-4 Ca2+ flux; stronger effect = higher value | 310,000 compounds, 0.42% hits | B-score at 10 µM;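 active means B-score of calcium response area above 5 SD of library B-scores, with initial fluorescence ratio within 5 SD of library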
TRPC4 block: blocks the mouse TRPC4 cation channel | AID 2247 | HEK293 TRPC4beta/mu-opioid, DAMGO-evoked Fluo4 calcium flux; stronger effect = lower value | B-score at 10 µM | Q9QUQ5 | 300,000 compounds, 0.39% hits;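 active means B-score over 3 SD under the library average, no early fluorescence shift, positive overall ratio signal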
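Assay system: TRPC4beta/mu-opioid receptor HEK293 cell line; compound dosing: single concentration per test compound; detection: Fluo4 Ca2+ flux fluorescence; evaluation: per-well B score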
TRPC6 act: activates the mouse TRPC6 cation channel; 310,000 compounds, 0.13% hits; B-score at 10 µM; Q61143; HEK293-TRPC6 membrane potential dye fluorescence; stronger effect = higher value; AID 2550;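 active means B-score of the integrated fluorescence ratio above library mean plus 3 SD, and starting fluorescence ratio within library mean plus 5 SD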;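 further: higher score means more depolarization so channel activation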
Target sequence (Q61143 whole entry, looked up): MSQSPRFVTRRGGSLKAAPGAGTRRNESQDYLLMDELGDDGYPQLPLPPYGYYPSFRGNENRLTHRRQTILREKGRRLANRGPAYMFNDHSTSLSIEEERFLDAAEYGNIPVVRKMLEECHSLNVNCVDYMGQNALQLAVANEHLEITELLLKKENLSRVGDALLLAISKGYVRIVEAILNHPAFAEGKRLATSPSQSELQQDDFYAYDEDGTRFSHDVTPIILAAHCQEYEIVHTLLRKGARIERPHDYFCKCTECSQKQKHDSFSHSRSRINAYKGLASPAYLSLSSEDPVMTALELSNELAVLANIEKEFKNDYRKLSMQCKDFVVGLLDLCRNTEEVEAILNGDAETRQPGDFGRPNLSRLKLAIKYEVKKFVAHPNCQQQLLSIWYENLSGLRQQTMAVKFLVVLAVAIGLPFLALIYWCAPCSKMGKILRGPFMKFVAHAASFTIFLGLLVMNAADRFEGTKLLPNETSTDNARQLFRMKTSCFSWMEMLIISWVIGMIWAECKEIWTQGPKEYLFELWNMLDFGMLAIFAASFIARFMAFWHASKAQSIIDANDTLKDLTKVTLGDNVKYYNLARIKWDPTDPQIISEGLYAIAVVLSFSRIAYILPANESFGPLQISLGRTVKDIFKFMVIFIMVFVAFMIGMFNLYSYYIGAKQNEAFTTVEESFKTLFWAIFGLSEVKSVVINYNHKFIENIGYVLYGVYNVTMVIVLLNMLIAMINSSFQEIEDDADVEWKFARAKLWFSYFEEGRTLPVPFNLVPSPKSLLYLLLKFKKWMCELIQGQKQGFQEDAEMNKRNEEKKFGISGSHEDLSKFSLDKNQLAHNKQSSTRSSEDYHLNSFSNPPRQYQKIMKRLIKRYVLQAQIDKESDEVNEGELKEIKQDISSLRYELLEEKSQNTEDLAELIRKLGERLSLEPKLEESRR
TRPC6 inh: mouse TRPC6 channel inhibition; Q61143; HEK293-TRPC6, membrane potential dye, ACh-evoked depolarization; stronger effect = lower value; B-score at 10 µM; 310,000 compounds, 1.1% hits;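 active means B-score under library mean minus 3 SD, initial fluorescence not abnormally high, positive integrated signal ratio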;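 further: B-score derived from integrated fluorescence ratio over the kinetic read; more negative B-score means stronger inhibition of depolarization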
TRPC4 sel inh 2: second check of whether TRPC6 inhibitors also affect mouse TRPC4. shares compounds with TRPC6 inh. inhibition, % at 10 µM. HEK293 TRPC4/MOR, membrane potential dye fluorescence; channel activated by saturating DAMGO dose. 920 compounds, 42% hits;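 active means compounds whose fluorescence signal differed from control wells by over 3 SD, either direction, in both duplicate plates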
TRPC4 spec: tests whether TRPC6 inhibitors also affect mouse TRPC4 | activity change, negative = inhibition, % at 10 µM | HEK293 TRPC4/mu-opioid, membrane potential fluorescence | 920 compounds, 61% hits | AID 2777 | shares compounds with TRPC6 inh;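 active means rise or fall in signal beyond 3 SD of buffer-only wells in both replicate plates, either sign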;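 further: integrated kinetic ratio of fluorescence range over baseline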
HEK293 MPD ctr 2-1: second check of TRPC6 inhibitor effects in parental HEK293 cells. parental HEK293 membrane potential dye fluorescence; maximal acetylcholine challenge after compound addition. signal change vs control, % at 10 µM. shares compounds with TRPC6 inh. 920 compounds, 31% hits;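 active means membrane potential signal moving either way by over 3 SD of the maximum-effect control, in both duplicate plates, meaning non-specific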
HEK293 MPD ctr-1: parental HEK293 nonspecific activity of TRPC6 inhibitors; shares compounds with TRPC6 inh; parental HEK293 membrane potential dye fluorescence; membrane potential signal change, % at 10 µM; 920 compounds, 60% hits;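 active means membrane potential signal shifting up or down by more than 3 SD of buffer-only wells, on both duplicate plates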
HEK293 MPD ctr-2: parental HEK293 nonspecific activity of TRPC6 modulators. membrane potential dye fluorescence. 2,400 compounds, 51% hits. shares compounds with TRPC6 inh. membrane potential signal change, % at 10 µM. AID 488924;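 active means membrane potential signal moves up or down beyond 5 SD from buffer-only wells, on both duplicate plates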
HEK293 MPD ctr 2-2: second check of TRPC6 modulator effects in parental HEK293 cells | membrane potential dye fluorescence; after compound, maximal acetylcholine stimulation | 2,400 compounds, 14% hits | shares compounds with TRPC6 inh | inhibition, % at 10 µM;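 active means membrane potential signal drops by more than 5 SD from the mean control signal, in both duplicate plates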
TRPC4 ctr mod: tests whether TRPC6 modulators also affect mouse TRPC4; shares compounds with TRPC6 inh; percent change from control (negative = decrease, positive = increase), % at 10 µM; AID 488927; 2,400 compounds, 69% hits; HEK293 TRPC4/mu-opioid, membrane potential fluorescence;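 active means membrane potential signal moved up or down beyond 5 SD of buffer control wells, in both duplicate plates, actives on both sides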
TRPC4/MOR inh 2: second check of whether TRPC6 modulators also affect mouse TRPC4 | shares compounds with TRPC6 inh | HEK293 TRPC4/mu-opioid, membrane potential dye fluorescence; stimulated with maximal-effect DAMGO | inhibition, % at 10 µM | 2,400 compounds, 55% hits | AID 488928;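 active means drop in membrane potential signal beyond 5 SD of the control wells in both duplicate plates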;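 further: TRPC4 counter screen for TRPC6 hits run under conditions tuned for TRPC6 not TRPC4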
TRPC6 inh conf: confirmation of mouse TRPC6 inhibitors; HEK293-TRPC6, membrane potential dye, ACh-evoked depolarization; 3,300 compounds, 43% hits; inhibition, % at 10 µM; shares compounds with TRPC6 inh; AID 488960;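 active means fluorescence ratio falls more than 5 SD below the full-stimulation control mean, in both duplicate runs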;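 further: integrated fluorescence ratio of peak minus minimum over baseline after agonist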
TRPC6 act conf: confirmation of mouse TRPC6 activators | activation, % at 10 µM | AID 488961 | 2,800 compounds, 11% hits | HEK293-TRPC6 membrane potential dye fluorescence, FDSS | shares compounds with TRPC6 inh;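 active means ratio signal rise beyond 5 SD above unstimulated control wells' mean, seen in both duplicate runs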
Hits are given with their value; n = inactive; x = no result shown.

SMILES	TRPC4 act	TRPC4 PAM	TRPC4 block	TRPC6 act	TRPC6 inh	HEK293 MPD ctr-2	HEK293 MPD ctr 2-2	TRPC4 ctr mod	TRPC4/MOR inh 2	TRPC6 inh conf	TRPC6 act conf	others
CCOC(=O)N1CCC(N2CCN(Cc3ccccc3)C(CCO)C2)CC1 (configuration not stated)	n	n	n	n	n	x	x	x	x	x	x
Cc1cc(NC(=O)CCCC(=O)Nc2ccc(F)cc2)no1	n	n	n	n	n	x	x	x	x	x	x
Cc1c(/C=N/Nc2nc3ccccc3[nH]2)c2ccccc2n1C	n	n	n	n	-14.7	-192.5%	74.0%	-40.0%	97.0%	68.0%	n
Cc1ccc(S(=O)(=O)NCCC2=CCCCC2)cc1C(N)=O	n	n	n	n	n	x	x	x	x	x	x
CCOCCCNC(=O)CCCOc1ccccc1	n	n	n	n	-5.5	n	n	n	n	n	n
C=CCn1c(Oc2cc(C)ccc2C)nc2c1c(=O)n(C)c(=O)n2C	n	n	n	n	-6.18	139.5%	n	29.5%	41.0%	n	x
COc1ccccc1C(=O)NC1CCN(C(=S)NCCc2ccccc2)CC1	n	n	n	n	n	x	x	x	x	x	x
Cc1ncc(CN2CCN(CCc3ccccc3)C(CCO)C2)s1 (configuration not stated)	n	n	n	n	n	x	x	x	x	x	x
COc1cccc(NC(=O)NCc2c(-c3ccccc3)noc2C)c1	n	n	n	n	n	x	x	x	x	x	x
O=C(C[n+]1ccccc1)c1ccc(-c2ccccc2)cc1	n	n	n	n	n	x	x	x	x	x	x
Cc1c(CN(C)C)c2c(n1Cc1ccccc1)C(=O)c1ccccc1-2	n	n	-6	n	-7	-173.5%	n	-33.0%	78.5%	44.0%	n
Clc1ccc(SCCCCn2cncn2)cc1	n	n	n	n	n	x	x	x	x	x	x
Cc1cccc(C(C(=O)NC2CCCC2)N(C(=O)c2csnn2)C2CCCC2)c1 (configuration not stated)	n	n	n	n	n	x	x	x	x	x	x
N#Cc1cccc(C(c2nnnn2CCc2ccccc2)N2CCN(C3CCCCC3)CC2)c1 (configuration not stated)	n	n	n	n	-5.04	n	n	n	70.5%	54.0%	n
CCOC(=O)c1c(NC(=O)c2ccc(S(=O)(=O)N(C)CC3CCCO3)cc2)sc2c1CCN(C)C2 (configuration not stated)	n	n	n	n	-5.2	167%	n	-30%	n	n	n
Cc1ccc(S(=O)(=O)N2CCC(=O)N(CCOC(=O)Nc3ccc(C)c(C)c3)CC2)cc1	n	n	n	n	-6.9	x	x	x	x	n	x	TRPC4 sel inh 2=n;TRPC4 spec=n;HEK293 MPD ctr 2-1=n;HEK293 MPD ctr-1=n
CC(=O)c1c(C)nc2cc(Cl)ccc2c1N	n	n	n	n	-5.8	-66%	n	-12%	32%	n	n
O=C(CSc1nnc(-c2ccco2)n1Cc1ccccc1)OC1CCCCC1	n	n	n	11.8	n	382.5%	n	53.0%	52.0%	n	86.0%
OCCOCCn1c(-c2ccccc2)nc(=S)c2c1CCCC2	n	n	n	n	-7.7	-322%	86%	-52%	53%	60%	n
CN(C)C(=O)N1CCCC(C(=O)NCc2ccccc2Cl)C1 (configuration not stated)	n	n	n	n	-5.29	n	n	n	n	n	n
CN1CCN(c2ncnc3scc(-c4ccccc4Cl)c23)CC1	n	n	n	n	n	x	x	x	x	x	x
O=C(NC1CCCCCC1)c1ccc(-n2cnnc2)cc1	n	n	n	n	n	x	x	x	x	x	x
CCc1sc(N(C(=O)Cc2ccccc2)c2ccccc2)nc1-c1ccccc1	n	n	n	n	n	x	x	x	x	x	x
CCOC(=O)c1cc2c(=O)n3ccccc3nc2n(C(C)C)c1=NC(=O)c1ccco1	n	n	n	n	n	x	x	x	x	x	x
CC(Cl)C(=O)Nc1cc(C(F)(F)F)ccc1N1CCOCC1 (configuration not stated)	n	n	n	n	n	x	x	x	x	x	x
SMILES	TRPC4 act	TRPC4 PAM	TRPC4 block	TRPC6 act	TRPC6 inh	HEK293 MPD ctr-2	HEK293 MPD ctr 2-2	TRPC4 ctr mod	TRPC4/MOR inh 2	TRPC6 inh conf	TRPC6 act conf	others
Cc1ccn2cc(-c3ccc(O)c(O)c3)nc2c1	n	n	n	n	-5.3	-120%	n	-23%	n	n	n
NS(=O)(=O)c1cc(C(=O)NC2CCSc3ccccc32)ccc1Cl (configuration not stated)	n	n	n	12.6	n	122.5%	n	32.0%	n	n	70.5%
CCN(CC)CCNC(=O)c1ccc(NC(=O)c2cc(S(=O)(=O)N3CCCCC3)ccc2C)cc1	n	n	n	n	-5.26	n	65.0%	10.5%	n	60.0%	n
CCCCCC(=O)NC(=S)Nc1ccc2oc(=O)ccc2c1	n	n	n	n	-6.4	n	n	-14%	n	n	n
Nc1c2c(nc3ccccc13)CCC2	n	n	-5	n	-7	-279%	n	-42%	70%	n	n
CCOC(=O)c1ccc(NC(=O)CCC(=O)OC)cc1	n	n	n	n	n	x	x	x	x	x	x

Bioassay records: PubChem BioAssay, Johns Hopkins Ion Channel Center
